Blank lines part the entries; values can stand above or below the compound they belong to. Calls of active or inactive are those of the source. No cut-off for these calls is given here.
Columns and labels:
[1] = target: Small ubiquitin-related modifier 1 (Homo sapiens) (UniProt P63165); assay: Inhibition of SUMO1 (unknown origin) assessed as reduction in SUMOylated RanGAP1 level at 50 uM incubated for 60 mins by western blot analysis
How it was run: (§1)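 Cell-free RanGAP1 SUMOylation reaction; compounds dissolved in the reaction medium at 50 μM for the initial screen, then retested at 5 μM.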

PC3 (Homo sapiens) = assay: Cytotoxicity against human PC3 cells assessed as cell death at 10 to 20 uM incubated for 24 hrs by crystal violet staining based spectrophotometric analysis; conditions: dose microM 10-20, time 24.0 hrs
[2] = target: Small ubiquitin-related modifier 1 (Homo sapiens) (UniProt P63165); assay: Inhibition of SUMO1 in human PC3 cells assessed as reduction in SUMOylation level at 10 to 20 uM measured after 24 hrs by western blot analysis; type: cell-based; conditions: PC-3, dose microM 10-20, time 24.0 hrs
PC-3 [3] = assay: Induction of autophagy in human PC3 cells assessed as increased of LC3-II level at 20 uM incubated for 24 hrs by Western blot analysis; type: functional, cell-based
How it was run: (§2)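 PC3 cells treated at 10 or 20 μM; cleaved PARP and LC3II levels assessed by immunoblot as apoptosis and autophagy markers.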

[4] = target: Small ubiquitin-related modifier 2 (Homo sapiens) (UniProt P61956); assay: Inhibition of SUMO2 in human PC3 cells assessed as reduction in SUMOylation level at 10 uM measured after 24 hrs by western blot analysis; type: cell-based; conditions: PC-3
Sequence of Small ubiquitin-related modifier 2 (Homo sapiens) (P61956 whole entry): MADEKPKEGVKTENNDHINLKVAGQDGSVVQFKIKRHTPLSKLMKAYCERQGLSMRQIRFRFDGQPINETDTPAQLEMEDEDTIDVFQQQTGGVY

PC-3 [5] = assay: Induction of autophagy in human PC3 cells assessed as increased of LC3-II level at 10 uM incubated for 24 hrs by Western blot analysis; type: functional, cell-based; how it was run: as §2
[6] = target: Small ubiquitin-related modifier 1 (Homo sapiens) (UniProt P63165); assay: Inhibition of SUMO1 in human MDA-MB-231 cells assessed as reduction in SUMOylation level at 10 uM measured after 24 hrs by western blot analysis; type: cell-based
PC-3 [7] = assay: Induction of autophagy-mediated apoptosis in human PC3 cells assessed as increase in cleave PARP level at 10 uM measured after 24 hrs by western blot analysis; type: functional, cell-based; how it was run: as §2
PC-3 [8] = assay: Induction of autophagy-mediated apoptosis in human PC3 cells assessed as increase in cleave PARP level at 20 uM measured after 24 hrs by western blot analysis; type: functional, cell-based; how it was run: as §2
[9] = target: Small ubiquitin-related modifier 1 (Homo sapiens) (UniProt P63165); assay: Inhibition of SUMO1 (unknown origin) assessed as reduction in SUMOylated RanGAP1 level at 5 uM incubated for 60 mins by western blot analysis; how it was run: as §1
PC-3 [10] = assay: Cytotoxicity against human PC3 cells assessed as reduction in cell viability incubated for 48 hrs by crystal violet staining based spectrophotometric analysis; type: functional; conditions: PC-3, 48 h
How it was run: (§3)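 PC3 and MDA-MB-231 cells exposed to compounds for 48 h at 10 or 20 μM; viability compared with nontreated cells (significance P ≤ 0.05); IC50 values determined in both lines; at least three independent experiments, mean ± SEM.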

MDA-MB-231 = assay: Cytotoxicity against human MDA-MB-231 cells assessed as reduction in cell viability incubated for 48 hrs by crystal violet staining based spectrophotometric analysis; type: functional; conditions: MDA-MB-231, 48 h; how it was run: as §3

Sequence of Small ubiquitin-related modifier 1 (Homo sapiens) (P63165 whole entry): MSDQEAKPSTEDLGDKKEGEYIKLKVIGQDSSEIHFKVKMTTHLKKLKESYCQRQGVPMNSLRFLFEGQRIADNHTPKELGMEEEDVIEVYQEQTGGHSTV

inhibition [1]: inactive
Compound: CCCCCCCCCCCc1ccc(C(=O)O)c(O)c1

inhibition [1]: inactive
Compound: CCCCCCCCCCC/C=C/c1cccc(C(=O)O)c1O

inhibition [1]: inactive
Compound: CCCCCCCCC/C=C/c1ccc(C(=O)O)c(O)c1

inhibition [1]: inactive
Compound: CCCC/C=C/c1cccc(O)c1C(=O)O

inhibition [1]: inactive
Compound: CCCCCCCCCCCc1ccc(O)c(C(=O)O)c1

inhibition [1]: Active
inhibition [2]: Active
inhibition [4]: Active
inhibition [6]: Active
Compound: CCCCCCCCCCCc1cccc(O)c1C(=O)O
Activity (PC3 (Homo sapiens)): Active
Activity (PC-3 [3]): Active
Activity (PC-3 [5]): Active
Activity (PC-3 [7]): Active
Activity (PC-3 [8]): Active

inhibition [1]: inactive
Compound: CCCCCCc1cccc(O)c1C(=O)O

inhibition [1]: inactive
Compound: CCCCCCCCCCCCCCCc1ccc(O)c(C(=O)O)c1

inhibition [1]: Active
Compound: CCCCCCCCCCCCC/C=C/c1cccc(O)c1C(=O)O

inhibition [1]: inactive
Compound: CCCCCCCCCCCCC/C=C/c1ccc(C(=O)O)c(O)c1

inhibition [1]: inactive
Compound: CCCCCCCCC/C=C/c1ccc(O)c(C(=O)O)c1

inhibition [1]: inactive
Compound: CCCCCCCCC/C=C/c1cccc(C(=O)O)c1O

inhibition [1]: inactive
Compound: CCCCCCCCCCCCCc1ccc(C(=O)O)c(O)c1

inhibition [9]: Active
inhibition [1]: Active
inhibition [2]: Active
inhibition [4]: Active
inhibition [6]: Active
Compound: CCCCCCCCCCC/C=C/c1cccc(O)c1C(=O)O
Activity (PC3 (Homo sapiens)): Active
Activity (PC-3 [3]): Active
Activity (PC-3 [5]): Active
IC50 (PC-3 [10]): 10.8 µM
Activity (PC-3 [7]): Active
Activity (PC-3 [8]): Active
IC50 (MDA-MB-231): 8.2 µM

inhibition [1]: inactive
Compound: CCCCCCCCc1cccc(O)c1C(=O)O

inhibition [1]: inactive
Compound: CCCCCCCCCCC/C=C/c1ccc(C(=O)O)c(O)c1

inhibition [1]: inactive
inhibition [2]: inactive
inhibition [6]: inactive
Compound: CCCCCCCCCCCCCc1cccc(C(=O)O)c1O
Activity (PC-3 [3]): Active
Activity (PC-3 [5]): inactive
IC50 (PC-3 [10]): 14.8 µM
Activity (PC-3 [7]): inactive
Activity (PC-3 [8]): Active
IC50 (MDA-MB-231): 12.8 µM

inhibition [1]: inactive
Compound: CCCCCCCCCCCCCc1ccc(O)c(C(=O)O)c1

inhibition [1]: inactive
Compound: CCCCCCCCCCC/C=C/c1ccc(O)c(C(=O)O)c1

inhibition [1]: inactive
Compound: CCCCCCCCCCCCC/C=C/c1cccc(C(=O)O)c1O

inhibition [1]: inactive
Compound: CCCCCCCCCCCCCCCc1cccc(C(=O)O)c1O

inhibition [9]: Active
inhibition [1]: Active
inhibition [2]: Active
inhibition [4]: Active
inhibition [6]: Active
Compound: CCCCCCCCC/C=C/c1cccc(O)c1C(=O)O
Activity (PC3 (Homo sapiens)): Active
Activity (PC-3 [3]): Active
Activity (PC-3 [5]): Active
Activity (PC-3 [7]): Active
Activity (PC-3 [8]): Active

inhibition [1]: inactive
Compound: CCCCCCCCCCCc1cccc(C(=O)O)c1O

inhibition [1]: inactive
Compound: CCCCCC/C=C/c1cccc(O)c1C(=O)O

inhibition [1]: Active
inhibition [2]: Active
inhibition [4]: Active
inhibition [6]: Active
Compound: CCCCCCCCCCCCCc1cccc(O)c1C(=O)O
Activity (PC3 (Homo sapiens)): Active
Activity (PC-3 [3]): Active
Activity (PC-3 [5]): Active
Activity (PC-3 [7]): Active
Activity (PC-3 [8]): Active

inhibition [1]: Active
Compound: CCCCCCCCCCCCCCCc1cccc(O)c1C(=O)O

inhibition [1]: inactive
Compound: CCCCCCCCCCCCCCCc1ccc(C(=O)O)c(O)c1

inhibition [1]: inactive
Compound: CCCCCCCCCCCCC/C=C/c1ccc(O)c(C(=O)O)c1
